Measurements taken from ChEMBL document CHEMBL3526088, “The intestine as an important contributor to prasugrel active metabolite formation in vivo” (Drug Metab Dispos, 2011).

Experiments:
[1] = test system: Liver microsome; assay: Drug metabolism in dog liver microsomes assessed as R-138727 formation at 1.6 to 200 uM after 15 mins incubation; format: ADME, Canis lupus familiaris; conditions: 0.25 h
How it was run: (§1)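 Preincubated 5 min at 37°C, then R-95913 added (1.6–200 μM final) and incubated 15 min at 37°C, in triplicate. Stopped with methoxyphenacyl bromide and internal standard in acetonitrile, solid-phase extracted, and analysed by HPLC. Michaelis-Menten fit, CLint = Vmax/Km.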

[2] = test system: Liver microsome; assay: Drug metabolism in human liver microsomes assessed as R-138727 formation at 1.6 to 200 uM after 15 mins incubation; format: ADME; conditions: 0.25 h
[3] = Intrinsic clearance in dog intestinal microsomes assessed as R-138727 formation measured per protein at 1.6 to 200 uM after 15 mins incubation; format: ADME, Canis lupus familiaris, Intestine, Microsome; conditions: 0.25 h
How it was run: (§2)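 Microsomes (1 mg protein/ml; dog intestinal, dog liver or human intestinal) in 43 mM potassium phosphate pH 7.4 with an NADPH-generating system and 5 mM glutathione, in triplicate. After 5 min preincubation at 37°C, R-95913 (1.6–200 µM final) was added for 15 min at 37°C. Product was derivatised with methoxyphenacyl bromide, extracted by SPE and measured by HPLC. Michaelis–Menten fit; CLint = Vmax/Km.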

[4] = test system: Liver microsome; assay: Drug metabolism in dog liver microsomes assessed as R-138727 formation measured per protein at 1.6 to 200 uM after 15 mins incubation; format: ADME, Canis lupus familiaris; conditions: 0.25 h; how it was run: as §1
[5] = Drug metabolism in human intestinal microsomes assessed as R-138727 formation measured per protein at 1.6 to 200 uM after 15 mins incubation; format: ADME, Intestine, Microsome; conditions: 0.25 h; how it was run: as §1
[6] = Intrinsic clearance in human intestinal microsomes assessed as R-138727 formation measured per protein at 1.6 to 200 uM after 15 mins incubation; format: ADME, Intestine, Microsome; conditions: 0.25 h; how it was run: as §2
[7] = test system: Liver microsome; assay: Drug metabolism in human liver microsomes assessed as R-138727 formation at 1.6 to 200 uM measured per protein after 15 mins incubation; format: ADME; conditions: 0.25 h
[8] = Drug metabolism in dog intestinal microsomes assessed as R-138727 formation measured per protein at 1.6 to 200 uM after 15 mins incubation; format: ADME, Canis lupus familiaris, Intestine, Microsome; conditions: 0.25 h; how it was run: as §1
[9] = test system: Liver microsome; assay: Intrinsic clearance in human liver microsomes assessed as R-138727 formation at 1.6 to 200 uM measured per protein after 15 mins incubation; format: ADME; conditions: 0.25 h
[10] = test system: Liver microsome; assay: Intrinsic clearance in dog liver microsomes assessed as R-138727 formation measured per protein at 1.6 to 200 uM after 15 mins incubation; format: ADME, Canis lupus familiaris; conditions: 0.25 h; how it was run: as §2
[11] = Drug metabolism in dog intestinal microsomes assessed as R-138727 formation at 1.6 to 200 uM after 15 mins incubation; format: ADME, Canis lupus familiaris, Intestine, Microsome; conditions: 0.25 h; how it was run: as §1
[12] = Drug metabolism in human intestinal microsomes assessed as R-138727 formation at 1.6 to 200 uM after 15 mins incubation; format: ADME, Intestine, Microsome; conditions: 0.25 h; how it was run: as §1
[13] = test system: Canis familiaris; assay: Drug metabolism in beagle dog assessed as fraction of R-95913 hydrolysis to R-138727 formation at 1 mg/kg, intraduodenal; format: ADME, organism-based, Canis lupus familiaris; parameters: dose 1 mg/kg, route intraduodenal; conditions: in vivo, other
How it was run: (§3)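 Male beagle dogs (n = 6, 9–12 kg) with portal- and hepatic-vein cannulas, fasted about 19 h, got 1 mg/kg intraduodenally in 5% N,N-dimethylacetamide–95% PEG 400. Portal, hepatic and jugular blood was drawn into heparin at 1–120 min. Plasma was precipitated with acetonitrile (phenacetin internal standard) and analysed by LC-MS/MS in MRM mode. AUC0–2h was by trapezoidal noncompartmental analysis, mean ± S.D.; availability fractions were calculated from these AUCs.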

[14] = test system: Canis familiaris; assay: Drug metabolism in beagle dog assessed as fraction of compound hydrolysis to R-138727 formation in intestine at 1 mg/kg, intraduodenal; format: ADME, organism-based, Canis lupus familiaris; parameters: dose 1 mg/kg, route intraduodenal; conditions: in vivo, other; how it was run: as §3
[15] = test system: Canis familiaris; assay: Drug metabolism in beagle dog assessed as product of fraction of intestinal absorption and fraction of compound hydrolysis to R-138727 formation in intestine at 1 mg/kg, intraduodenal; format: ADME, organism-based, Canis lupus familiaris; parameters: dose 1 mg/kg, route intraduodenal; conditions: in vivo, other; how it was run: as §3
[16] = test system: Canis familiaris; assay: Drug metabolism in beagle dog assessed as product of fraction of intestinal absorption and fraction of compound hydrolysis to R-95913 formation in intestine at 1 mg/kg, intraduodenal; format: ADME, organism-based, Canis lupus familiaris; parameters: dose 1 mg/kg, route intraduodenal; conditions: in vivo, other; how it was run: as §3
[17] = test system: Canis familiaris; assay: Drug metabolism in beagle dog assessed as R-95913 formation in liver at 1 mg/kg, intraduodenal; format: ADME, organism-based, Canis lupus familiaris; parameters: dose 1 mg/kg, route intraduodenal; conditions: in vivo, other; how it was run: as §3
[18] = test system: Canis familiaris; assay: Drug metabolism in beagle dog assessed as fraction of compound hydrolysis to R-95913 formation in intestine at 1 mg/kg, intraduodenal; format: ADME, organism-based, Canis lupus familiaris; parameters: dose 1 mg/kg, route intraduodenal; conditions: in vivo, other; how it was run: as §3
[19] = test system: Canis familiaris; assay: Drug metabolism in beagle dog assessed as R-138727 formation in liver at 1 mg/kg, intraduodenal; format: ADME, organism-based, Canis lupus familiaris; parameters: dose 1 mg/kg, route intraduodenal; conditions: in vivo, other; how it was run: as §3

Compound	Km [1]	Km [2]	CL [3]	Vmax [4]	Vmax [5]	CL [6]	Vmax [7]	Vmax [8]	CLH [9]	CLint [10]	Km [11]	Km [12]	Fm [13]	Fm [14]	Fm [15]	Fm [16]	Fm [17]	Fm [18]	Fm [19]
O=C1C=C2CN(C(C(=O)C3CC3)c3ccccc3F)CCC2S1 (centres undefined)	18.5 µM	26 µM	1.2 µL/min/mg	379.9 pmol/min/mg	89.2 pmol/min/mg	1.1 µL/min/mg	247 pmol/min/mg	49.8 pmol/min/mg	9.6 µL/min/mg	20.6 µL/min/mg	42.7 µM	80.4 µM							
CC(=O)Oc1cc2c(s1)CCN(C(C(=O)C1CC1)c1ccccc1F)C2 (centres undefined) [PRASUGREL]													0.23	0.13	0.13	0.8	0.08	0.83	0.75
